Test [1] concerns the target Somatostatin receptor type 2 (Homo sapiens, UniProt P30874). As to the kind of experiment: Inhibition of 125I-[Leu8,D-Trp22,Tyr25]SRIF-28 binding to human somatostatin receptor type 2. The essentials: (§1)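 Human sst2 or sst3 receptor stably expressed in CCL39 cells. 20 µm cryostat sections of cell membrane pellets were used for autoradiographic binding. IC50 (nM) came from competitive displacement. Values are mean ± SEM when N ≥ 3; otherwise mean with single values.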

The target in test [2] is Somatostatin receptor type 3 (Homo sapiens, UniProt P32745). The test can be described thus: Inhibition of 125I-[Leu8,D-Trp22,Tyr25]SRIF-28 binding to human somatostatin receptor type 3. The procedure, abridged:
as §1

Test [3] addresses Somatostatin receptor type 4 (Homo sapiens, UniProt P31391). The test can be described thus: Inhibition of 125I-[Leu8,D-Trp22,Tyr25]SRIF-28 binding to human somatostatin receptor type 4.
The target in test [4] is Somatostatin receptor type 5 (Homo sapiens, UniProt P35346). As to the kind of experiment: Inhibition of 125I-[Leu8,D-Trp22,Tyr25]SRIF-28 binding to human somatostatin receptor type 5. The essentials:
(§2)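 Human sst1 or sst5 receptor stably expressed in CHO-K1 cells. 20 µm cryostat sections of cell membrane pellets were used for receptor autoradiography. IC50 (nM) came from competitive radioligand displacement. Values are mean ± SEM when N ≥ 3; otherwise mean with single values.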

In test [5] the target is Somatostatin receptor type 1 (Homo sapiens, UniProt P30872). As to the kind of experiment: Inhibition of 125I-[Leu8,D-Trp22,Tyr25]SRIF-28 binding to human somatostatin receptor type 1. The procedure, abridged:
as §2

In general, IC50 refers to the midpoint of a concentration-inhibition curve. High values mean a need for much substance, low ones inhibition by little substance.

Sequence of Somatostatin receptor type 2 (P30874 whole entry): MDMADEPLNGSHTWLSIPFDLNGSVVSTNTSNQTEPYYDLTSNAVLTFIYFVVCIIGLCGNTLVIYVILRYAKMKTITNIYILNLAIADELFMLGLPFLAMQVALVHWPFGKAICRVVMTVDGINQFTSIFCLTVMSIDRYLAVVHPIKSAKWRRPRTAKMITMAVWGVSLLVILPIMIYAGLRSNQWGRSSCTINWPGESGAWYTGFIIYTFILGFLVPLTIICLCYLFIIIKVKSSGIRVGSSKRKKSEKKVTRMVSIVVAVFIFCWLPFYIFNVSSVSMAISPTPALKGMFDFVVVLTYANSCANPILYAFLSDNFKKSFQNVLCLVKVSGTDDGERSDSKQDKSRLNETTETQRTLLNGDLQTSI
Sequence of Somatostatin receptor type 3 (P32745 whole entry): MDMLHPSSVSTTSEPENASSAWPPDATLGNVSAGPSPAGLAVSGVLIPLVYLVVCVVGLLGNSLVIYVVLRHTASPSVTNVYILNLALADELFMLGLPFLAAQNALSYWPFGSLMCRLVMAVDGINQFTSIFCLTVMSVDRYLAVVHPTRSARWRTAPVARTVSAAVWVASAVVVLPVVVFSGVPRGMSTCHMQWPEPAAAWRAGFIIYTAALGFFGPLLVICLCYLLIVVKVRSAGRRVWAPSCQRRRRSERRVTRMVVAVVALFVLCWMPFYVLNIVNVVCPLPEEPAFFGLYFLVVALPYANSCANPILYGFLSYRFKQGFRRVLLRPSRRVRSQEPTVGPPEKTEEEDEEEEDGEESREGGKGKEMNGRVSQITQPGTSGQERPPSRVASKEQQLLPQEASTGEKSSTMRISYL
Sequence of Somatostatin receptor type 5 (P35346 whole entry): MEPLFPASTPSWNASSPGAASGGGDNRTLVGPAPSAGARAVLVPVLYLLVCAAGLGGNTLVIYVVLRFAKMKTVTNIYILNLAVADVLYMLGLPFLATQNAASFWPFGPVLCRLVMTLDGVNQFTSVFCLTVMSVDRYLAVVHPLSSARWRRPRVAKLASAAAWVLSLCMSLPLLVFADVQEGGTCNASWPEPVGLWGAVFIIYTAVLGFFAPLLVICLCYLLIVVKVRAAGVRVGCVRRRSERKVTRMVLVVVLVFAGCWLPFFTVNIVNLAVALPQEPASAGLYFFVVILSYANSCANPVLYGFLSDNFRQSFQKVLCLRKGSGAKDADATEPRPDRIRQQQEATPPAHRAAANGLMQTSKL
Sequence of Somatostatin receptor type 4 (P31391 whole entry): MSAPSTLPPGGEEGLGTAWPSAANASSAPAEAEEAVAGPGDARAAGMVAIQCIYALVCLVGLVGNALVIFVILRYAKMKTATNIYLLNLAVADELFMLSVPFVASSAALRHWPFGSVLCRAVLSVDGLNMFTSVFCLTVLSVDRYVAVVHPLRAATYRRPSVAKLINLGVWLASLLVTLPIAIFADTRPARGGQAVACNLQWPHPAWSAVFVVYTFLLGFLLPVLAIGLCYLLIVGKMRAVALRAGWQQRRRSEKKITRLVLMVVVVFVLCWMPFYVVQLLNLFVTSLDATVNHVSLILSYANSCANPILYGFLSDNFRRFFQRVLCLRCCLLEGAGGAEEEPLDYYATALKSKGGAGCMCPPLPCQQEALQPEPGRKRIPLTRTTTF
Sequence of Somatostatin receptor type 1 (P30872 whole entry): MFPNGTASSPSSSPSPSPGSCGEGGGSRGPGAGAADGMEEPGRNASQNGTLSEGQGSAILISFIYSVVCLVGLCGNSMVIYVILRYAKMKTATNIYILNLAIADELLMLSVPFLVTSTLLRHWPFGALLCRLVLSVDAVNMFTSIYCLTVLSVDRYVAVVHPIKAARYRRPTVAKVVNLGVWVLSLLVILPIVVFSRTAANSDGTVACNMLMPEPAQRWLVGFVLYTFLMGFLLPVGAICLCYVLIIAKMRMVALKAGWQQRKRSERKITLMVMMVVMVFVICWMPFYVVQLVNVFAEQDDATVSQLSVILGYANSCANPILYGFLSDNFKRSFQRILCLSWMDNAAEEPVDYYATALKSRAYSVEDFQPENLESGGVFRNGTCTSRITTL

On to `CC(C)NCc1ccc(C[C@@H]2NC(=O)[C@@H](Cc3c[nH]c4ccccc34)NC(=O)[C@H](Cc3ccccc3)NC(=O)[C@@H]3CCC(=O)NCCCC[C@H](NC(=O)[C@H]([C@@H](C)O)NC2=O)C(=O)N[C@@H]([C@@H](C)O)C(=O)N[C@@H](CO)C(=O)N[C@H](C(=O)O)CSSC[C@H](NC(=O)[C@@H](N)Cc2ccc(O)cc2)C(=O)N[C@@H](CCCCN)C(=O)N3)cc1`, for which the half-maximal inhibitory concentration (IC50) in test [1], in test [2], in test [3], in test [4] and in test [5] was above 1 µM in each case.

As for `C[C@@H](O)[C@@H]1NC(=O)[C@H](CCCCN)NC(=O)[C@@H](Cc2c[nH]c3ccccc23)NC(=O)[C@H](Cc2ccccc2)NC(=O)[C@H](Cc2ccccc2)NC(=O)[C@H](CCCCN)NC(=O)[C@@H](N)CSSC[C@@H](C(=O)O)NC(=O)[C@H](Cc2ccccc2)NC1=O`, the IC50 is 0.015 µM in test [1]; 0.039 µM in test [2]; 0.0006 µM in test [3]; 0.013 µM in test [4]; 0.0053 µM in test [5].

As to `CC(C)NCc1ccc(C[C@@H]2NC(=O)[C@@H](Cc3c[nH]c4ccccc34)NC(=O)[C@H]3CCC(=O)NCC[C@H](NC(=O)[C@H]([C@@H](C)O)NC2=O)C(=O)N[C@@H]([C@@H](C)O)C(=O)N[C@@H](CO)C(=O)N[C@H](C(=O)O)CSSC[C@H](NC(=O)[C@@H](N)Cc2ccc(O)cc2)C(=O)N[C@@H](CCCCN)C(=O)N[C@@H](Cc2ccccc2)C(=O)N3)cc1`, the 50% inhibitory concentration (IC50) in test [1], in test [2], in test [3], in test [4] and in test [5] was above 1 µM throughout.

Consider `CC(C)NCc1ccc(C[C@@H]2NC(=O)[C@@H](Cc3c[nH]c4ccccc34)NC(=O)[C@H](Cc3ccccc3)NC(=O)[C@@H]3CC(=O)NC[C@H](NC(=O)[C@H](Cc4ccccc4)NC(=O)[C@H]([C@@H](C)O)NC2=O)C(=O)N[C@@H](CO)C(=O)N[C@H](C(=O)O)CSSC[C@H](NC(=O)[C@@H](N)Cc2ccc(O)cc2)C(=O)N[C@@H](CCCCN)C(=O)N3)cc1`, for which the IC50 in test [1], in test [2], in test [3], in test [4] and in test [5] was above 1 µM throughout.

Consider `CC(C)NCc1ccc(C[C@@H]2NC(=O)[C@@H](Cc3c[nH]c4ccccc34)NC(=O)[C@H](Cc3ccccc3)NC(=O)[C@@H]3CCC(=O)NCC[C@H](NC(=O)[C@H](Cc4ccccc4)NC(=O)[C@H]([C@@H](C)O)NC2=O)C(=O)N[C@@H](CO)C(=O)N[C@H](C(=O)O)CSSC[C@H](NC(=O)[C@@H](N)Cc2ccc(O)cc2)C(=O)N[C@@H](CCCCN)C(=O)N3)cc1`, for which the IC50 in test [1] was above 1 µM; in test [2] it was above 1 µM; in test [3], above 1 µM; in test [4], above 1 µM; in test [5], 0.104 µM.

`CC(C)NCc1ccc(C[C@@H]2NC(=O)[C@@H](Cc3c[nH]c4ccccc34)NC(=O)[C@@H]3CCC(=O)NCCCC[C@H](NC(=O)[C@H]([C@@H](C)O)NC2=O)C(=O)N[C@@H]([C@@H](C)O)C(=O)N[C@@H](CO)C(=O)N[C@H](C(=O)O)CSSC[C@H](NC(=O)[C@@H](N)Cc2ccc(O)cc2)C(=O)N[C@@H](CCCCN)C(=O)N[C@@H](Cc2ccccc2)C(=O)N3)cc1`: the IC50 in test [1], in test [2], in test [3], in test [4] and in test [5] was above 1 µM in each case.

Turning to `CC(C)NCc1ccc(C[C@@H]2NC(=O)[C@@H](Cc3c[nH]c4ccccc34)NC(=O)[C@@H]3CC(=O)NC[C@H](NC(=O)[C@H](Cc4ccccc4)NC(=O)[C@H]([C@@H](C)O)NC2=O)C(=O)N[C@@H](CO)C(=O)N[C@H](C(=O)O)CSSC[C@H](NC(=O)[C@@H](N)Cc2ccc(O)cc2)C(=O)N[C@@H](CCCCN)C(=O)N[C@@H](Cc2ccccc2)C(=O)N3)cc1`, the IC50 in test [1], in test [2], in test [3], in test [4] and in test [5] was above 1 µM throughout.

For the compound `C[C@@H](O)[C@@H]1NC(=O)[C@H](CCCCN)NC(=O)[C@@H](Cc2c[nH]c3ccccc23)NC(=O)[C@H](Cc2ccccc2)NC(=O)[C@@H](N)CSSC[C@@H](C(=O)O)NC(=O)[C@H](Cc2ccccc2)NC1=O`, the IC50 was 0.531 µM in test [1]; above 1 µM in test [2]; 0.229 µM in test [3]; above 1 µM in test [4]; above 1 µM in test [5].

For the compound `C[C@@H](O)[C@@H]1NC(=O)[C@H](CCCCN)NC(=O)[C@@H](Cc2c[nH]c3ccccc23)NC(=O)[C@H](Cc2ccccc2)NC(=O)[C@H](Cc2ccccc2)NC(=O)[C@@H](N)CSSC[C@@H](C(=O)O)NC1=O`, the half-maximal inhibitory concentration (IC50) in test [1] is 0.598 µM; in test [2] it was above 1 µM; in test [3], above 1 µM; in test [4] it was above 1 µM; in test [5], above 1 µM.

In the case of `CC(C)NCc1ccc(C[C@@H]2NC(=O)[C@@H](Cc3c[nH]c4ccccc34)NC(=O)[C@H]3CCC(=O)NCC[C@@H](NC(=O)[C@H]([C@@H](C)O)NC2=O)C(=O)N[C@@H]([C@@H](C)O)C(=O)N[C@@H](CO)C(=O)N[C@H](C(=O)O)CSSC[C@H](NC(=O)[C@@H](N)Cc2ccc(O)cc2)C(=O)N[C@@H](CCCCN)C(=O)N[C@@H](Cc2ccccc2)C(=O)N3)cc1`, the 50% inhibitory concentration (IC50) in test [1], in test [2], in test [3], in test [4] and in test [5] was above 1 µM in each case.

On to `CC(C)NCc1ccc(C[C@@H]2NC(=O)[C@@H](Cc3c[nH]c4ccccc34)NC(=O)[C@@H]3CCC(=O)NCC[C@H](NC(=O)[C@H](Cc4ccccc4)NC(=O)[C@H]([C@@H](C)O)NC2=O)C(=O)N[C@@H](CO)C(=O)N[C@H](C(=O)O)CSSC[C@H](NC(=O)[C@@H](N)Cc2ccc(O)cc2)C(=O)N[C@@H](CCCCN)C(=O)N[C@@H](Cc2ccccc2)C(=O)N3)cc1`, for which the IC50 in test [1] is above 1 µM; in test [2], above 1 µM; in test [3] it was above 1 µM; in test [4], above 1 µM; in test [5], 0.241 µM.

In the case of `CC(C)NCc1ccc(C[C@@H]2NC(=O)[C@@H](Cc3c[nH]c4ccccc34)NC(=O)[C@H](Cc3ccccc3)NC(=O)[C@@H]3CCC(=O)NCC[C@H](NC(=O)[C@H]([C@@H](C)O)NC2=O)C(=O)N[C@@H]([C@@H](C)O)C(=O)N[C@@H](CO)C(=O)N[C@H](C(=O)O)CSSC[C@H](NC(=O)[C@@H](N)Cc2ccc(O)cc2)C(=O)N[C@@H](CCCCN)C(=O)N3)cc1`, the IC50 was above 1 µM in test [1]; above 1 µM in test [2]; above 1 µM in test [3]; above 1 µM in test [4]; 0.597 µM in test [5].

With `CC(C)NCc1ccc(C[C@@H]2NC(=O)[C@@H](Cc3c[nH]c4ccccc34)NC(=O)[C@H](Cc3ccccc3)NC(=O)[C@H]3CCC(=O)NCC[C@@H](NC(=O)[C@H]([C@@H](C)O)NC2=O)C(=O)N[C@@H]([C@@H](C)O)C(=O)N[C@@H](CO)C(=O)N[C@H](C(=O)O)CSSC[C@H](NC(=O)[C@@H](N)Cc2ccc(O)cc2)C(=O)N[C@@H](CCCCN)C(=O)N3)cc1`, the IC50 in test [1], in test [2], in test [3], in test [4] and in test [5] was above 1 µM throughout.

Consider `NCCCC[C@@H]1NC(=O)[C@@H](Cc2c[nH]c3ccccc23)NC(=O)[C@H](Cc2ccccc2)NC(=O)[C@H](Cc2ccccc2)NC(=O)[C@@H](N)CSSC[C@@H](C(=O)O)NC(=O)[C@H](Cc2ccccc2)NC1=O`, for which the half-inhibitory concentration (IC50) is above 1 µM in test [1]; 0.905 µM in test [2]; 0.786 µM in test [3]; above 1 µM in test [4]; above 1 µM in test [5].

On to `CC(C)NCc1ccc(C[C@@H]2NC(=O)[C@@H](Cc3c[nH]c4ccccc34)NC(=O)[C@@H]3CC(=O)NCCC[C@H](NC(=O)[C@H](Cc4ccccc4)NC(=O)[C@H]([C@@H](C)O)NC2=O)C(=O)N[C@@H](CO)C(=O)N[C@H](C(=O)O)CSSC[C@H](NC(=O)[C@@H](N)Cc2ccc(O)cc2)C(=O)N[C@@H](CCCCN)C(=O)N[C@@H](Cc2ccccc2)C(=O)N3)cc1`, for which the IC50 in test [1], in test [2], in test [3], in test [4] and in test [5] was above 1 µM throughout.

For `CC(C)NCc1ccc(C[C@@H]2NC(=O)[C@@H](Cc3c[nH]c4ccccc34)NC(=O)[C@@H]3CCC(=O)NCC[C@H](NC(=O)[C@H]([C@@H](C)O)NC2=O)C(=O)N[C@@H]([C@@H](C)O)C(=O)N[C@@H](CO)C(=O)N[C@H](C(=O)O)CSSC[C@H](NC(=O)[C@@H](N)Cc2ccc(O)cc2)C(=O)N[C@@H](CCCCN)C(=O)N[C@@H](Cc2ccccc2)C(=O)N3)cc1`, the IC50 in test [1], in test [2], in test [3], in test [4] and in test [5] was above 1 µM in each case.

As for `CC(C)NCc1ccc(C[C@@H]2NC(=O)[C@@H](Cc3c[nH]c4ccccc34)NC(=O)[C@H](Cc3ccccc3)NC(=O)[C@@H]3CCC(=O)NCCCC[C@H](NC(=O)[C@H](Cc4ccccc4)NC(=O)[C@H]([C@@H](C)O)NC2=O)C(=O)N[C@@H](CO)C(=O)N[C@H](C(=O)O)CSSC[C@H](NC(=O)[C@@H](N)Cc2ccc(O)cc2)C(=O)N[C@@H](CCCCN)C(=O)N3)cc1`, the IC50 was above 1 µM in test [1]; above 1 µM in test [2]; above 1 µM in test [3]; above 1 µM in test [4]; 0.208 µM in test [5].
